Source: ChEMBL document CHEMBL4732185, “Synthesis, biological evaluation and structure-activity relationship of novel dichloroacetophenones targeting pyruvate dehydrogenase kinases with potent anticancer activity” (Eur J Med Chem, 2021)
Active and inactive are the calls of the source.

Key:
[1] = system: HCT-116; experiment: Antiproliferative activity against human HCT-116 cells assessed as growth inhibition after 72 hrs by MTT assay; assay type: functional, cell-based; conditions: Homo sapiens, HCT-116, 72 h; read-out: IC50
Summary of the method: (§1)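 MTT viability assay. Cancer lines seeded at 3000–6000 cells/well and L02 at 7000 cells/well, cultured overnight, then exposed to a full dose range for 72 h. MTT (0.5 mg/mL) added for 4 h, supernatant removed, formazan dissolved in DMSO, absorbance read at 570 nm. IC50 taken as the mean of three independent experiments. Cells grown in DMEM + 10% FBS, 37 °C, 5% CO2.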

[2] = system: A-375; experiment: Antiproliferative activity against human A375 cells assessed as growth inhibition after 72 hrs by MTT assay; assay type: functional, cell-based; conditions: Homo sapiens, A-375, 72 h; read-out: IC50; summary of the method: as §1
[3] = system: PC-3; experiment: Antiproliferative activity against human PC3 cells assessed as growth inhibition after 72 hrs by MTT assay; assay type: functional, cell-based; conditions: Homo sapiens, PC-3, 72 h; read-out: IC50; summary of the method: as §1
[4] = Inhibition of PDK (unknown origin) using RYHGHSMSDP as substrate after 30 mins by Kinase-Glo luminescent assay; set-up: species or system Homo sapiens
[5] = biological target: [Pyruvate dehydrogenase (acetyl-transferring)] kinase isozyme 1, mitochondrial (Homo sapiens, UniProt Q15118); experiment: Binding affinity to PDK1 (unknown origin) by isothermal titration calorimetry
Summary of the method: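 Isothermal titration calorimetry at 25 °C. Compound dissolved in DMSO, diluted to 100 µM in buffer and placed in the titration syringe; 250 µL of PDK protein solution in the reaction cell. Titrant added in 2.5 µL increments per injection.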

[6] = system: A-375; experiment: Induction of apoptosis in human A375 cells assessed as viable cells at 1 uM after 36 hrs by annexinV-FITC/propidium iodide staining based flow cytometric analysis (reference value: 94.15%); assay type: functional; conditions: read-out: Activity
[7] = system: A-375; experiment: Induction of apoptosis in human A375 cells assessed as early apoptotic cells at 1 uM after 36 hrs by annexinV-FITC/propidium iodide staining based flow cytometric analysis (reference value: 3.2%); assay type: functional
[8] = system: A-375; experiment: Induction of apoptosis in human A375 cells assessed as early apoptotic cells at 2.5 uM after 36 hrs by annexinV-FITC/propidium iodide staining based flow cytometric analysis (reference value: 3.2%); assay type: functional
[9] = system: A-375; experiment: Induction of apoptosis in human A375 cells assessed as early apoptotic cells at 5 uM after 36 hrs by annexinV-FITC/propidium iodide staining based flow cytometric analysis (reference value: 3.2%); assay type: functional
[10] = system: A-375; experiment: Induction of apoptosis in human A375 cells assessed as late apoptotic cells at 5 uM after 36 hrs by annexinV-FITC/propidium iodide staining based flow cytometric analysis (reference value: 1.02%); assay type: functional
[11] = system: A-375; experiment: Induction of apoptosis in human A375 cells assessed as necrotic cells at 5 uM after 36 hrs by annexinV-FITC/propidium iodide staining based flow cytometric analysis (reference value: 1.63%); assay type: functional
[12] = system: A-375; experiment: Induction of apoptosis in human A375 cells assessed as viable cells at 5 uM after 12 hrs by annexinV-FITC/propidium iodide staining based flow cytometric analysis (reference value: 97.94%); assay type: functional; conditions: read-out: Activity
[13] = system: A-375; experiment: Induction of apoptosis in human A375 cells assessed as late apoptotic cells at 5 uM after 12 hrs by annexinV-FITC/propidium iodide staining based flow cytometric analysis (reference value: 0.63%); assay type: functional
[14] = system: A-375; experiment: Induction of apoptosis in human A375 cells assessed as necrotic cells at 5 uM after 12 hrs by annexinV-FITC/propidium iodide staining based flow cytometric analysis (reference value: 0.56%); assay type: functional
[15] = system: A-375; experiment: Induction of cell cycle arrest in human A375 cells assessed as accumulation at G1 phase at 1 uM after 24 hrs by propidium iodide staining based flow cytometric analysis (reference value: 52.65%); assay type: functional
[16] = system: A-375; experiment: Induction of cell cycle arrest in human A375 cells assessed as accumulation at G1 phase at 2.5 uM after 24 hrs by propidium iodide staining based flow cytometric analysis (reference value: 52.65%); assay type: functional
[17] = system: A-375; experiment: Induction of cell cycle arrest in human A375 cells assessed as accumulation at S phase at 2.5 uM after 24 hrs by propidium iodide staining based flow cytometric analysis (reference value: 37.33%); assay type: functional
[18] = system: A-375; experiment: Induction of cell cycle arrest in human A375 cells assessed as accumulation at G2 phase at 2.5 uM after 24 hrs by propidium iodide staining based flow cytometric analysis (reference value: 10.02%); assay type: functional
[19] = system: A-375; experiment: Induction of cell cycle arrest in human A375 cells assessed as accumulation at G1 phase after 24 hrs by propidium iodide staining based flow cytometric analysis; assay type: functional; conditions: dose 1-5 µM
[20] = system: A-375; experiment: Inhibition of cell migration in human A375 cells at 0.5 to 2 uM after 24 hrs by wound healing assay; assay type: functional, cell-based; conditions: dose 0.5-2 µM
Summary of the method: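 A375 monolayer scratched and treated for 24 h, imaged at ×100. Closure ratio (%) = (start scratched area − after scratched area)/start scratched area, compared with control. P < 0.05 versus control considered significant.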

[21] = system: A-375; experiment: Induction of mitochondrial membrane depolarization in human A375 cells at 2 to 10 uM after 4 hrs by TMRM staining based confocal microscopic analysis; assay type: functional, cell-based; conditions: dose 2-10 µM
Summary of the method: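 A375 cells seeded at 4 x 10⁴ cells/mL and grown overnight at 37 °C. Treated 4 h at 37 °C. TMRM in fresh medium added for 15 min at 37 °C. Cells washed 3 times with cool PBS and imaged by laser scanning confocal microscopy.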

[22] = system: A-375; experiment: Induction of mitochondrial membrane depolarization in human A375 cells at 2 to 10 uM after 4 hrs by JC-1 staining based confocal microscopic analysis; assay type: functional, cell-based; conditions: dose 2-10 µM
Summary of the method: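 Mitochondrial membrane potential. A375 cells seeded at 4 × 10^4 cells/mL, grown overnight, then treated at 2, 5 or 10 µM at 37 °C for 4 h. Stained with JC-1 in fresh medium for 15 min at 37 °C, washed three times with cool PBS and imaged by laser scanning confocal microscopy (red J-aggregate vs green monomer).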

[23] = system: A-375; experiment: Inhibition of PDK in human A375 cells assessed as reduction in phosphorylation of PDC E1alpha at ser293 residues at 2.5 to 5 uM after 24 hrs by Western blot analysis; assay type: cell-based; conditions: dose 2.5-5 µM
Summary of the method: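 A375 cells in 6-well plates, treated 24 h. Lysed 15 min and spun 12000 rpm at 4 °C for 15 min. Protein equalized by BCA and denatured in SDS buffer at 100 °C for 8 min. Run on SDS-PAGE, transferred to nitrocellulose, blocked in 5% milk 2 h, primary antibody overnight, HRP anti-rabbit IgG 2 h, ECL detection.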

[24] = system: A-375; experiment: Inhibition of PDK in human A375 cells assessed as increase in oxygen consumption rate after 4 hrs by XFe cell Mito stress test assay; assay type: cell-based; conditions: dose 2.5-5 µM
Summary of the method: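 A375 cells attached, then given an extra 100 µL growth medium and incubated 24 h. Treated 4 h, then rinsed twice with pre-warmed XFe base medium. OCR measured as in a previous report.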

[25] = system: A-375; experiment: Antitumour activity against human A375 cells xenografted with mouse assessed as tumour growth inhibition at 5 mg/kg, im administered once per three days for 21 days; assay type: functional, organism-based; conditions: time 21.0 day
Summary of the method: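 Xenograft model. A375 cells harvested at 80% confluence with trypsin/EDTA, resuspended in serum-free DMEM and injected subcutaneously into the right flank of mice. Once tumours were visible (about 7 days), mice were randomised to vehicle or 5 mg/kg groups, n = 4, dosed by intramuscular injection once every three days. Tumour growth and body weight followed; tumours harvested and weighed at 21 days.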

[Pyruvate dehydrogenase (acetyl-transferring)] kinase isozyme 1, mitochondrial, sequence (Q15118 whole entry): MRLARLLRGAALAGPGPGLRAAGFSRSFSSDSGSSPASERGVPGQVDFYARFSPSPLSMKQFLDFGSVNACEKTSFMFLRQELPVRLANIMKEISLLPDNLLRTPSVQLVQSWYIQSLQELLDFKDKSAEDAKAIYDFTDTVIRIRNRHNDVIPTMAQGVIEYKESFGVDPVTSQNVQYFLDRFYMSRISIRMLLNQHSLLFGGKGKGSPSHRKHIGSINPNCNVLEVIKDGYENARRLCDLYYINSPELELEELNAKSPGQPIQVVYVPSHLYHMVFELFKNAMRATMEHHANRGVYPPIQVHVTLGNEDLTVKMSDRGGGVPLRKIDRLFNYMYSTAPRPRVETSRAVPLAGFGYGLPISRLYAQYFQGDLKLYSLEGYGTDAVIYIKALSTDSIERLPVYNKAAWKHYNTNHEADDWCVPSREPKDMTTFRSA

## CC(C)(CO)c1ccc(Nc2ccc(C(=O)C(Cl)Cl)cc2[N+](=O)[O-])cc1
[1]
  IC50: 2.1 µM
[2]
  IC50: 1.1 µM
[3]
  IC50: 3.8 µM
[4]
  EC50: 0.09 µM
[5]
  Kd: 0.21 µM
[6]
  viability at 1 µM: 81.9%
[7]
  Activity: 6.64%
[8]
  Activity: 5.6%
[9]
  Activity: 6.52%
[10]
  Activity: 38.81%
[11]
  Activity: 4.21%
[12]
  viability at 5 µM: 82.8%
[13]
  Activity: 6.88%
[14]
  Activity: 1.65%
[15]
  Activity: 55.72%
[16]
  Activity: 60.75%
[17]
  Activity: 30.75%
[18]
  Activity: 8.5%
[19]
  Activity: Dose-dependent effect
[20]
  inhibition: Active
[21]
  Activity: Active
[22]
  Activity: Active
[23]
  inhibition: Active
[24]
  inhibition: Dose-dependent effect
[25]
  Activity: Active
